Data set [1] is described as follows: melting temperature; fluorescence melt of hairpins on a sequencing array, two-state fit, raised by 9.35 °C to match UV melts. The note with it: sodium 0.088 M. In short, it runs like this:
(§1)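 Melting temperature and folding enthalpy were obtained by bootstrapped two-state fitting. Fits used Cy3 fluorescence of library hairpins with annealed Cy3 and quencher oligos on a sequenced MiSeq flow cell, imaged in 50 mM Na-HEPES pH 8.0, 25 mM NaCl in 2.5 °C steps up to 60 °C and normalised to pre-quench Cy3 and control constructs. Four replicates were combined by inverse-variance weighting, and fitted temperatures were raised by 9.35 °C to match UV melts.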

Data set [2] can be described thus: folding enthalpy; higher = less favourable; fluorescence melt of hairpins on a sequencing array, two-state fit. Conditions: sodium 0.088 M. In short, it runs like this: as §1

With GGCCAAGGAAACCTAGCC (((.(.(....).).))), in data set [1], the Tm came to 31.3 °C. Besides, the folding enthalpy in data set [2] was -27.2 kcal/mol.
In the same order, the values of GGCCAAGGAAACTCAGCC (((..((....))..))) are 30.2 °C and -11.7 kcal/mol.
For the sequence GGCCAAGGAAACTTAGCC (((.(((....))).))), the Tm in data set [1] worked out at 36.3 °C. For the same sequence, in data set [2], the folding enthalpy was -24.7 kcal/mol.
As to GGCCACGGAAACGTGACC ((.((((....)))).)), in data set [1], the Tm came to 54.1 °C. Besides, the folding enthalpy in data set [2] is -37.9 kcal/mol.
On the same counts, the results for GGCCAGACGAAAGTCGCC (((..(((....)))))) are 54.1 °C and -13.3 kcal/mol.
In the case of GGCCAGGGAAACCCGACC ((.(.((....)).).)), the Tm in data set [1] was 32.5 °C. Further, the folding enthalpy in data set [2] is -11.9 kcal/mol.
In the same order, the values of GGCCATCGAAAGATAGCC (((.(((....))).))) are 48.3 °C and -29.4 kcal/mol.
On the same counts, the results for GGCCATTCGAAAGAAGCC (((..(((....)))))) are 33.1 °C and -19.9 kcal/mol.
In the same order, the values of GGCCCAGGAAACTGGGTC (.(((((....))))).) are 59.8 °C and -34.5 kcal/mol.
Take GGCCCATCGAAAGATGCC (((..(((....)))))): the Tm in data set [1] was determined as 34.6 °C. For the same sequence, the folding enthalpy in data set [2] was -12.4 kcal/mol.
Regarding GGCCCCACGAAAGTGGCC (((..(((....)))))), in data set [1], the Tm is 44.7 °C. In addition, the folding enthalpy in data set [2] was -11.8 kcal/mol.
On the same counts, the results for GGCCCCGGAAACGGGACC ((.((((....)))).)) are 59 °C and -25.8 kcal/mol.
On the same counts, the results for GGCCCGCGAAAGCGCGCC (((.(((....))).))) are 64.4 °C and -26.5 kcal/mol.
GGCCCGCGAAAGCGTGCC (((.(((....))).))): in data set [1], the Tm was 67.3 °C. Besides, the folding enthalpy in data set [2] is -26.5 kcal/mol.
Consider GGCCCTCGAAAGAGTGCC (((.(((....))).))), for which the Tm in data set [1] came to 53.3 °C. For the same sequence, in data set [2], the folding enthalpy is -44.1 kcal/mol.
In the same order, the values of GGCCCTGGAAACAAGGCC ((((.((....)).)))) are 48.3 °C and -36.7 kcal/mol.
In the same order, the values of GGCCCTTCGAAAGAAGCC (((..(((....)))))) are 27.3 °C and -12.6 kcal/mol.
On the same counts, the results for GGCCGCACGAAAGTGGCC (((..(((....)))))) are 58.9 °C and -26.5 kcal/mol.
Turning to GGCCGCGAAAGCGATGCC ((((((....)))..))), the Tm in data set [1] was found to be 59.3 °C. Besides, in data set [2], the folding enthalpy was -25.2 kcal/mol.
In the same order, the values of GGCCGCGAAAGCGTGGCC ((((((....)))..))) are 69.2 °C and -22.8 kcal/mol.
With GGCCGCGGAAACACGGCC (((((.(....).))))), the Tm in data set [1] amounted to 66.1 °C. Moreover, in data set [2], the folding enthalpy was -45.4 kcal/mol.
On to GGCCGGGGAAACCCGACC ((.((((....)))).)), for which, in data set [1], the Tm was found to be 57.2 °C. Also, in data set [2], the folding enthalpy is -34.5 kcal/mol.
For the sequence GGCCGTGCGAAAGCAGCC (((..(((....)))))), the Tm in data set [1] turned out to be 46.6 °C. Also, the folding enthalpy in data set [2] was -16.3 kcal/mol.
In the case of GGCCGTGGAAACACGACC ((.((((....)))).)), the Tm in data set [1] turned out to be 55 °C. Moreover, in data set [2], the folding enthalpy is -36.2 kcal/mol.
In the case of GGCCGTGGAAACACGGTC (.(((((....))))).), the Tm in data set [1] turned out to be 65.3 °C. Besides, the folding enthalpy in data set [2] was -24.3 kcal/mol.
In the same order, the values of GGCCTACCGAAAGGTGCC (((..(((....)))))) are 46.7 °C and -20.7 kcal/mol.
Turning to GGCCTAGGAAACTGGGTC (.((.((....)).)).), the Tm in data set [1] was found to be 40.9 °C. The folding enthalpy in data set [2] is -28.5 kcal/mol.
On the same counts, the results for GGCCTATCGAAAGATGCC (((..(((....)))))) are 36.1 °C and -22.8 kcal/mol.
On the same counts, the results for GGCCTCGGAAACGAAGCC (((.(((....))).))) are 47.8 °C and -30.8 kcal/mol.
In the same order, the values of GGCCTGCCGAAAGGCGCC (((..(((....)))))) are 49.4 °C and -13.7 kcal/mol.
For the sequence GGCCTGCGAAAGCATGCC (((.(((....))).))), in data set [1], the Tm stood at 58.4 °C. Further, in data set [2], the folding enthalpy was -28.2 kcal/mol.
In the same order, the values of GGCCTGGGAAACTGGGCC ((((..(....)..)))) are 54.7 °C and -38 kcal/mol.
In the same order, the values of GGCCTTCCGAAAGGAGCC (((..(((....)))))) are 38.9 °C and -19.1 kcal/mol.
In the same order, the values of GGCCTTTCGAAAGAAGCC (((..(((....)))))) are 37.2 °C and -29.9 kcal/mol.
Regarding GGCGAACCGAAAGGTGCC (((..(((....)))))), the Tm in data set [1] turned out to be 53.7 °C. Moreover, the folding enthalpy in data set [2] was -28.3 kcal/mol.
Turning to GGCGAACGAAAGTTGGCC (((.(((....))).))), in data set [1], the Tm came out at 59 °C. Besides, the folding enthalpy in data set [2] is -42.5 kcal/mol.
Consider GGCGAAGCGAAAGCTGCC (((..(((....)))))), for which, in data set [1], the Tm is 52.8 °C. Besides, the folding enthalpy in data set [2] was -17.7 kcal/mol.
On the same counts, the results for GGCGAAGGAAACTTCGTC (.(((((....))))).) are 53.1 °C and -35.7 kcal/mol.
As for GGCGACCGAAAGGTGCC (((.(((....)))))), in data set [1], the Tm came to 63.5 °C. The folding enthalpy in data set [2] is -20.9 kcal/mol.
On the same counts, the results for GGCGACCGAAAGGTGGCC (((.(((....))).))) are 67.9 °C and -29.2 kcal/mol.
In the same order, the values of GGCGACGAAAGTCTCGCC ((((((....)))..))) are 55.2 °C and -25.7 kcal/mol.
On the same counts, the results for GGCGACGGAAACACCGCC ((((..(....)..)))) are 44.5 °C and -29.3 kcal/mol.
In the case of GGCGAGACGAAAGTCGCC (((..(((....)))))), the Tm in data set [1] was 59.4 °C. Moreover, the folding enthalpy in data set [2] is -13.8 kcal/mol.
Take GGCGAGGGAAACCTTGCC (((.(((....))).))): the Tm in data set [1] was 58 °C. Further, the folding enthalpy in data set [2] is -44.4 kcal/mol.
Regarding GGCGCAGGAAACTACGCC ((((.((....)).)))), the Tm in data set [1] was 53.5 °C. The folding enthalpy in data set [2] was -39 kcal/mol.
On the same counts, the results for GGCGCCGAAAGGCACGCC ((((((....)))..))) are 63.4 °C and -15.7 kcal/mol.
In the case of GGCGCGGCGAAAGCCGCC (((..(((....)))))), the Tm in data set [1] was 48.6 °C. The folding enthalpy in data set [2] was -5.51 kcal/mol.
In the same order, the values of GGCGGAACGAAAGTTGCC (((..(((....)))))) are 47.6 °C and -19.5 kcal/mol.
For the sequence GGCGGACCGAAAGGTGCC (((..(((....)))))), the Tm in data set [1] is 55.1 °C. Besides, in data set [2], the folding enthalpy is -19.9 kcal/mol.
In the same order, the values of GGCGGAGGAAACCCCACC ((.((.(....).)).)) are 29.6 °C and -20.2 kcal/mol.
Turning to GGCGGAGGAAACTCCACC ((.((((....)))).)), the Tm in data set [1] was determined as 48.9 °C. In addition, in data set [2], the folding enthalpy is -33.6 kcal/mol.
In the same order, the values of GGCGGAGGAAACTCCGTC (.(((((....))))).) are 61.2 °C and -25.7 kcal/mol.
As to GGCGGAGGAAACTCTGCC (((.(((....))).))), the Tm in data set [1] was 57.1 °C. The folding enthalpy in data set [2] was -51.1 kcal/mol.
On the same counts, the results for GGCGGAGGAAACTTCGCC ((((.((....)).)))) are 59 °C and -49.2 kcal/mol.
As to GGCGGCACGAAAGTGGCC (((..(((....)))))), the Tm in data set [1] turned out to be 52 °C. For the same sequence, the folding enthalpy in data set [2] was -11.6 kcal/mol.
In the same order, the values of GGCGGCCCGAAAGGGGCC (((..(((....)))))) are 53.1 °C and -7.67 kcal/mol.
For the sequence GGCGGCGAAAGCCCAGCC ((((((....)))..))), the Tm in data set [1] was 57.8 °C. In addition, the folding enthalpy in data set [2] was -18.5 kcal/mol.
Turning to GGCGGGGGAAACCTCGCC ((((.((....)).)))), the Tm in data set [1] stood at 66.1 °C. For the same sequence, the folding enthalpy in data set [2] was -32.4 kcal/mol.
On the same counts, the results for GGCGGTCGAAAGACGCC (((.(((....)))))) are 67.3 °C and -28.6 kcal/mol.
On the same counts, the results for GGCGGTGCGAAAGCAGCC (((..(((....)))))) are 55.8 °C and -14.8 kcal/mol.
In the same order, the values of GGCGGTGGAAACGCTGCC (((.(.(....).).))) are 54.6 °C and -21.9 kcal/mol.
In the case of GGCGTACGAAAGTAGCC (((.(((....)))))), in data set [1], the Tm was 65.5 °C. In addition, the folding enthalpy in data set [2] is -32.6 kcal/mol.
With GGCGTAGGAAACTGCGTC (.((.((....)).)).), the Tm in data set [1] turned out to be 44.1 °C. Also, the folding enthalpy in data set [2] was -19.5 kcal/mol.
On the same counts, the results for GGCGTCCGAAAGGAGGCC (((.(((....))).))) are 69.1 °C and -27 kcal/mol.
Consider GGCGTCGAAAGACATGCC ((((((....)))..))), for which, in data set [1], the Tm came out at 53 °C. Also, the folding enthalpy in data set [2] was -23.1 kcal/mol.
Regarding GGCGTCGAAAGACCAGCC ((((((....)))..))), the Tm in data set [1] was found to be 50.9 °C. Besides, the folding enthalpy in data set [2] was -18.6 kcal/mol.
On the same counts, the results for GGCGTCGAAAGACCTGCC ((((((....)))..))) are 46.6 °C and -18.5 kcal/mol.
GGCGTCGAAAGACGTGCC ((((((....)))..))): the Tm in data set [1] turned out to be 51.1 °C. The folding enthalpy in data set [2] is -12 kcal/mol.
As for GGCGTCGAAAGACTGGCC ((((((....)))..))), the Tm in data set [1] was 53.7 °C. Also, the folding enthalpy in data set [2] is -34.6 kcal/mol.
In the case of GGCGTCGGAAACAACGCC (((((.(....).))))), the Tm in data set [1] came out at 55.2 °C. Further, the folding enthalpy in data set [2] is -40.6 kcal/mol.
Regarding GGCGTCGGAAACGACGTC (.(((((....))))).), in data set [1], the Tm was 66.2 °C. In addition, the folding enthalpy in data set [2] was -23.4 kcal/mol.
For the sequence GGCGTGCCGAAAGGCGCC (((..(((....)))))), the Tm in data set [1] was 59.8 °C. Besides, the folding enthalpy in data set [2] is -11.5 kcal/mol.
On to GGCGTTCGAAAGAATGCC (((.(((....))).))), for which the Tm in data set [1] was determined as 62.8 °C. Besides, in data set [2], the folding enthalpy is -56.5 kcal/mol.

The values above are taken from the array DNA melting data of Ke et al. (doi:10.1101/2024.01.08.574731).
